ChEMBL document CHEMBL2150923, “Synthesis and biological evaluation of 2,3-diarylimidazo[1,2-a]pyridines as antileishmanial agents” (Eur J Med Chem, 2012)
The source made the active and inactive calls. The calls are words filed in the database; no cut-off is given here.

How the values were obtained:
HeLa = test: Cytotoxicity against human HeLa cells after 96 hrs by resazurin-based spectrofluorimetric method; format: cell-based
Summary of the method: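 HeLa cells in RPMI 1640 + 10% serum were seeded at 10^5/mL and incubated 24 h at 37 °C, 5% CO2. Compound dilutions were then added in duplicate, with DMSO at most 1% final. After 96 h, resazurin was added; after a further 3 h at 37 °C, fluorescence was read at ex 550/em 590 nm.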

[1] = Selectivity index, ratio of IC50 for human HeLa cells to IC50 for promastigote form of Leishmania major MHOM/IL/81/BNI; format: toxicity, cell-based; settings: read-out: Ratio IC50
[2] = Methanol-buffer partition coefficient, log D of the compound by RP-HPLC analysis at pH 4.5; format: physicochemical
Summary of the method: (§1)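 Log D was determined by RP-HPLC on a C18 column with methanol and aqueous buffer: 0.01 M acetic acid for pH 4.5, and 0.01 M ammonium acetate for […]. Dead time was taken from thiourea. Extrapolated log kw was calibrated against 30 OECD reference substances, and log D read by interpolation for each pH.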

Leishmania major [3] = test: Inhibition of Leishmania major PKC
Leishmania major [4] = test: Antileishmanial activity against promastigote form of Leishmania major MHOM/IL/81/BNI after 96 hrs by resazurin-based spectrofluorimetric method; format: functional, organism-based
Summary of the method: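 Promastigotes were maintained in Schneider's medium + 13% heat-inactivated FBS at 26 °C. They were seeded at 10^6/mL and exposed to compound for 96 h at 26 °C; DMSO was at most 1% final. Resazurin was added 4 h before reading, with fluorescence at ex 550/em 590 nm. IC50 values are means of at least three determinations.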

Leishmania major [5] = test: Antileishmanial activity against amastigote form of Leishmania major MHOM/IL/81/BNI infected in Balb/c mouse peritoneal macrophages assessed as inhibition of intracellular amastigote burden at 10 uM […] by May-Grunwald-Geimsa staining; format: functional
Summary of the method: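 Peritoneal macrophages from Balb/c mice at 1.5×10^5 cells/mL in RPMI 1640 + 15% FBS on glass slides, allowed to attach for 24 h (37 °C, 5% CO2). They were then infected with stationary-phase promastigotes (1.5×10^5/mL) for 24 h, washed, and exposed to 10 µM compound. Medium plus drug was renewed at 48 h. After 2 more days, cells were methanol-fixed, Giemsa-stained, and amastigotes counted per 100 macrophages in duplicate wells.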

[6] = Inhibition of pig brain CK1delta/epsilon using RRKHAAIGpSAYSITA as substrate and [32gammaP]ATP after 30 mins by scintillation counting; parameters: species or system Sus scrofa
Summary of the method: (§2)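 Kinase reactions at 30 °C for 30 min with 15 µM [γ-33P]ATP and 25 µM CKS peptide, in buffer A (Mops pH 7.2, EGTA, MgCl2, DTT, vanadate). Porcine-brain CK1δ/ε was run in three-fold diluted buffer A. LmCK1.2 was His-tagged, expressed in E. coli and cobalt-purified. Reactions were spotted on P81 paper, washed in 1% phosphoric acid, and counted by scintillation. After blank subtraction, activity is expressed as % of the uninhibited maximum, with DMSO controls.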

[7] = Methanol-buffer partition coefficient, log D of the compound by RP-HPLC analysis at pH 7.5; format: physicochemical; summary of the method: as §1
[8] = Inhibition of Leishmania major recombinant His-tagged CK1.2 using RRKHAAIGpSAYSITA as substrate and [32gammaP]ATP after 30 mins by scintillation counting; summary of the method: as §2
Leishmania major [9] = test: Antileishmanial activity against amastigote form of Leishmania major MHOM/IL/81/BNI infected in Balb/c mouse peritoneal macrophages assessed as inhibition of intracellular amastigote burden at 1 uM after 48 hrs by May-Grunwald-Geimsa staining; format: functional

Compound | IC50 (HeLa) [µM] | selectivity ratio [1] | chromatographic logD [2] | inhibition (Leishmania major [3]) | IC50 (Leishmania major [4]) [µM] | inhibition at 10 µM (Leishmania major [5]) [%] | IC50 [6] [µM] | chromatographic logD [7] | IC50 [8] [µM] | inhibition at 1 µM (Leishmania major [9]) [%]
CCOC(=O)c1ccc(-c2nc3ccccn3c2-c2ccccc2)cc1 | 346 | 8.65 | 4.26 | inactive | 40 | 86 | > 10 | 5.46 | > 10 | –
O=[N+]([O-])c1ccc(-c2c(-c3ccccc3)nc3ccccn23)cc1 | 27 | 5.51 | 3.29 | – | 4.9 | 68 | > 10 | 4.35 | > 10 | –
c1ccc(-c2nc3ccccn3c2-c2ccccc2)cc1 | 31 | 1.38 | 2.15 | – | 22.5 | 84 | > 10 | 4.5 | > 10 | –
Clc1cccc(-c2nc3ccccn3c2-c2ccccc2)c1 | 5 | 1.14 | 3.91 | – | 4.4 | 94 | > 10 | 5.25 | > 10 | –
CC(=O)Oc1ccc(-c2c(-c3ccccc3)nc3ccccn23)cc1 | 40 | 2.5 | – | – | 16 | – | – | – | – | –
COc1ccc(-c2nc3ccccn3c2-c2ccccc2)cc1 | 48 | 1.8 | 2.04 | – | 26.6 | 85 | > 10 | 4.59 | > 10 | –
COc1ccccc1-c1nc2ccccn2c1-c1ccccc1 | 24 | 1.32 | – | – | 18.2 | – | – | – | – | –
COc1ccc(-c2nc3ccccn3c2-c2cccc([N+](=O)[O-])c2)cc1 | 30 | 2.14 | – | – | 14 | – | – | – | – | –
Clc1cc(Cl)cc(-c2nc3ccccn3c2-c2ccccc2)c1 | 67 | 1.71 | 5.58 | inactive | 39 | – | > 10 | 6.1 | > 10 | 71
N#Cc1ccc(-c2c(-c3ccccc3)nc3ccccn23)cc1 | – | – | – | – | > 100 | – | – | – | – | –
Fc1ccccc1-c1nc2ccccn2c1-c1cccnc1 | 29 | 0.83 | – | – | 34.8 | – | – | – | – | –
c1ccc(-c2nc3ccccn3c2-c2ccncc2)cc1 | 25 | 3.85 | 2.03 | – | 6.5 | 32 | 0.25 | 2.87 | 0.3 | –
Clc1cc(Cl)cc(-c2c(-c3ccccc3)nc3ccccn23)c1 | 18 | 2.34 | 4.53 | – | 7.7 | 79 | > 10 | 5.88 | > 10 | –
CC(C)(C)C(=O)Oc1ccc(-c2c(-c3ccccc3)nc3ccccn23)cc1 | 38 | 5.43 | 4.04 | inactive | 7 | 95 | > 10 | 5.9 | > 10 | –
Clc1cc(Cl)cc(-c2nc3ccccn3c2-c2cccnc2)c1 | 28 | 0.89 | – | – | 31.4 | – | – | – | – | –
c1ccc(-c2nc3ccccn3c2-c2cncnc2)cc1 | – | – | – | – | > 100 | – | – | – | – | –

Compound | IC50 (HeLa) [µM] | selectivity ratio [1] | chromatographic logD [2] | inhibition (Leishmania major [3]) | IC50 (Leishmania major [4]) [µM] | inhibition at 10 µM (Leishmania major [5]) [%] | IC50 [6] [µM] | chromatographic logD [7] | IC50 [8] [µM] | inhibition at 1 µM (Leishmania major [9]) [%]
Oc1ccc(-c2c(-c3ccccc3)nc3ccccn23)cc1 | 16 | 0.4 | – | – | 40 | – | – | – | – | –
Fc1ccccc1-c1nc2ccccn2c1-c1ccccc1 | 18 | 0.46 | – | – | 39 | – | – | – | – | –
NC(=O)c1ccc(-c2c(-c3ccccc3)nc3ccccn23)cc1 | 27 | 1 | – | – | 27 | – | – | – | – | –
Cc1ccc(-c2c(-c3ccccc3)nc3ccccn23)cc1 | 4 | 1 | 2.61 | – | 4 | 96 | > 10 | 5.13 | > 10 | –
c1ccc(-c2nc3ccccn3c2-c2cccnc2)cc1 | 4 | 0.18 | – | – | 22.5 | – | – | – | – | –
Fc1ccc(-c2nc3ccccn3c2-c2cccnc2)cc1 | 87 | 2.27 | – | – | 38.3 | – | – | – | – | –
COc1ccc(-c2c(-c3ccccc3)nc3ccccn23)cc1 | 14 | 1.92 | 2.31 | – | 7.2 | 71 | 0.63 | 4.58 | 1.2 | –
O=[N+]([O-])c1ccc(-c2nc3ccccn3c2-c2ccccc2)cc1 | 554 | 18.5 | 4.2 | inactive | 30 | 84 | > 10 | 4.65 | > 10 | –
Nc1ccc(-c2c(-c3ccccc3)nc3ccccn23)cc1 | 28.1 | 0.65 | – | – | 43 | – | – | – | – | –
N=C(N)c1ccc(OCCCCCOc2ccc(C(=N)N)cc2)cc1 [PENTAMIDINE] | 15 | 3.13 | – | – | 4.8 | 99 | – | – | – | –
c1ccc(-c2nc3ccccn3c2-c2ccsc2)cc1 | 35 | 2.45 | – | – | 14.3 | – | – | – | – | –
Fc1ccc(-c2nc3ccccn3c2-c2ccccc2)cc1 | 72 | 3.13 | – | – | 23 | – | – | – | – | –
O=C(O)c1ccc(-c2c(-c3ccccc3)nc3ccccn23)cc1 | – | – | – | – | > 100 | – | – | – | – | –
CCOC(=O)c1ccc(-c2c(-c3ccccc3)nc3ccccn23)cc1 | 5 | 0.96 | 3.59 | – | 5.2 | 18 | 7.1 | 5.19 | 4 | –
O=[N+]([O-])c1cccc(-c2c(-c3ccc(F)cc3)nc3ccccn23)c1 | – | – | – | – | > 100 | – | – | – | – | –
